The source of these data is article PMC2975065 (Journal of molecular biology, 2010).

The target of assay [1] is T1, DiscII (Discoidin II) (Dictyostelium discoideum, UniProt P42530).
T1 sequence (P42530 1-257): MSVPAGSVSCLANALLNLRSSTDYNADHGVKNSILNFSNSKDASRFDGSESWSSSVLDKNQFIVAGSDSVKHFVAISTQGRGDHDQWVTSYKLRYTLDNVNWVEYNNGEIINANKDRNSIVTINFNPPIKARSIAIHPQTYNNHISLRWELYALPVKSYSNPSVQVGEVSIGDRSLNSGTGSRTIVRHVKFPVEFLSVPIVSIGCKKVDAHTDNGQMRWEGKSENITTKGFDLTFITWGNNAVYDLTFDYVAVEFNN
Particulars: ITC, taken from ref [29]; cited from earlier work.

For assay [2], the target named is DiscI (Discoidin I, isoform A) (Dictyostelium discoideum, UniProt P02886, S2A). Nature of the assay: Isothermal titration microcalorimetry. The conditions noted are these: ITC; for n (stoichiometry, fitted): n fitted to the curve for high affinity ligands. It counts as binding.
Assay [3] addresses T1, DiscII (Discoidin II). Nature of the assay: Isothermal titration microcalorimetry. It counts as binding. The conditions noted are these: for -TΔS / -ΔG / -ΔH: DiscII, ITC, 25 °C, ligands marked c only one experiment. The procedure, abridged:
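Run on a VP-ITC at 25 °C in 20 mM Tris-HCl pH 7.5, 150 mM NaCl, with sugar and protein in the same buffer. Thirty 10 μL injections of 2–40 mM sugar, 5 min apart, went into 0.15 mM lectin in the cell, stirred at 310 rpm. Sugar-into-buffer controls were run. Data were fitted to a single-site model giving Ka and ΔH (n fixed at 1 for weak ligands), with ΔG and ΔS derived. Runs were at least duplicated, or single where material was short.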

For a further assay, the target named is DiscI (Discoidin I) (Dictyostelium discoideum, UniProt P02886, S2A). Nature of the assay: Glycan microarray analysis of Alexa 488-labelled DiscI. It counts as binding. The conditions noted are these: DiscI at 0.04 μg ml^-1; printed glycan arrays version 3.1.
In assay [4] the target is T1, DiscII (Discoidin II). Nature of the assay: Glycan microarray analysis of Alexa 488-labelled DiscII. It counts as binding. The conditions noted are these: DiscII at 0.5 μg ml^-1; printed glycan arrays version 3.1. The procedure, abridged:
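Recombinant protein labelled with Alexa Fluor 488-TFP following the maker's protocol, then desalted on a polyacrylamide column. Screened on the Consortium for Functional Glycomics printed array v3.1 by the standard procedure, over 0.01–200 μg ml^-1 lectin. Binding read as fluorescence intensity.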

Setting [5] is: 20 mM Tris-HCl pH 7.5, 150 mM NaCl, 25 °C, averaged over two or three experiments.
Where [6] appears, read: KD, 20 mM Tris-HCl pH 7.5, 150 mM NaCl, 25 °C, averaged over two or three experiments.

Like-named read-outs stand apart in the source and are kept apart here.

Sequence of DiscI (Discoidin I) (P02886 whole entry S2A): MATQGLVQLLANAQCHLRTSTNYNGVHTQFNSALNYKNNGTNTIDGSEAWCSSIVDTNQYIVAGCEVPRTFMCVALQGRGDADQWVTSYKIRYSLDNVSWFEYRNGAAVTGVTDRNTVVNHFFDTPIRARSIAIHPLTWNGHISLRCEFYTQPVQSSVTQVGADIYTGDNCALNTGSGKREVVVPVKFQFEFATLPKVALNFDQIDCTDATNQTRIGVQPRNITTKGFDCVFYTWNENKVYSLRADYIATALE
Sequence of DiscI (Discoidin I, isoform A) (P02886 whole entry S2A, canonical isoform): as the sequence (P02886 whole entry S2A) above

In the case of `CC(=O)N[C@H]1C(O)O[C@H](CO)[C@H](O)[C@@H]1O` (mixture of isomers) [GalNAc, N-acetylgalactosamine], the results for the “-TΔS” value (on DiscII (Discoidin II) [1]; in assay [2] (25 °C)) were 0.837 kcal/mol and 3.18 ± 1.43 kcal/mol, respectively. The “-ΔG” value on DiscII (Discoidin II) [1] was 4.02 kcal/mol; in assay [2] (25 °C), 4.78 ± 0.048 kcal/mol. Besides, the “-ΔH” value at DiscII (Discoidin II) [1] was 4.85 kcal/mol; in assay [2] (25 °C) it was 7.98 ± 1.39 kcal/mol. For the same molecule, the Kd is 1120 µM on DiscII (Discoidin II) [1], 300 µM in assay [2] and 302 ± 27 µM in assay [2] (setting [5]).
Consider `CC(=O)N[C@H]1C(O)O[C@H](CO)[C@@H](O[C@@H]2O[C@H](CO)[C@H](O)[C@H](O)[C@H]2O)[C@@H]1O` (stereo partly drawn) [Gal1β1-4GlcNAc (LacNAc), Galβ1-4GlcNAc], for which, on DiscII (Discoidin II) [3], the Kd amounted to 1220 ± 23 µM, the “-TΔS” value was 4.9 ± 0.096 kcal/mol and the “-ΔG” value came out at 3.99 ± 0.12 kcal/mol. Further, the “Kd (in words)” value in assay [2] is listed as “millimolar range”. In assay [2] (25 °C), the “-TΔS” value came to 5.57 ± 0.478 kcal/mol, the “-ΔG” value came out at 3.59 ± 0.048 kcal/mol and the “-ΔH” value was determined as 9.18 ± 0.526 kcal/mol. Besides, binding in assay [2] (setting [6]) was put at a Kd of 2390 ± 170 µM.
In the case of `CC(=O)N[C@H]1C(O)O[C@H](CO)[C@H](O)[C@@H]1O[C@@H]1O[C@H](CO)[C@H](O)[C@H](O)[C@H]1O` (stereo partly drawn) [Gal1β-3GalNAc, Galβ1-3GalNAc], on DiscII (Discoidin II) [3], the Kd was 1380 µM, the “-TΔS” value amounted to 6.21 kcal/mol, the “-ΔG” value was determined as 3.9 kcal/mol and the “-ΔH” value worked out at 10.1 kcal/mol. Besides, in assay [2], the “increase in DiscI affinity when compared to GalNAc monosaccharide” value was “tenfold increase” and the “n (stoichiometry, fitted)” value is 1.03± 0.01. In addition, in assay [2] (25 °C), the “-TΔS” value was 4.66 ± 0.359 kcal/mol, the “-ΔG” value is 6.24 ± 0.096 kcal/mol and the “-ΔH” value was 10.9 ± 0.263 kcal/mol. In assay [2] (setting [6]), this molecule gave a Kd of 27.2 ± 4.6 µM. Further, in assay [2] (Kd), binding was put at a Kd of 27 µM. Besides, the “binding on glycan array (fluorescence intensity, in words)” value (shortened to “binding on glycan array”) at DiscI (Discoidin I) is given as “binds”.
`CC(=O)N[C@H]1[C@H](O[C@H]2[C@@H](O)[C@@H](CO)OC(O)[C@@H]2O)O[C@H](CO)[C@H](O)[C@@H]1O` (stereo partly drawn) [GalNAcβ1-3Gal]: at DiscII (Discoidin II) [3], the Kd was 1110 µM, the “-TΔS” value came out at 6.88 kcal/mol, the “-ΔG” value is 4.02 kcal/mol and the “-ΔH” value worked out at 10.9 kcal/mol. For the same molecule, in assay [2], the “increase in DiscI affinity when compared to GalNAc monosaccharide” value is reported as “tenfold increase” and the “n (stoichiometry, fitted)” value was 0.81 ± 0.01. In addition, in assay [2] (25 °C), the “-TΔS” value worked out at 6.886 ± 0.669 kcal/mol, the “-ΔG” value came out at 5.86 ± 0.072 kcal/mol and the “-ΔH” value turned out to be 12.7 ± 0.693 kcal/mol. Also, in assay [2] (setting [6]), binding was characterised by a dissociation constant (Kd) of 49.4 ± 1.5 µM. In assay [2] (Kd), the Kd was around 50 µM. Further, the “binding on glycan array” value at DiscI (Discoidin I) is given as “less strongly”.
On to `O=C[C@H](O)[C@@H](O)[C@@H](O)[C@H](O)CO` [Galactose, galactose], for which, in assay [2] (25 °C), the “-TΔS” value amounted to 4.09 ± 1.79 kcal/mol, the “-ΔG” value worked out at 3.3 ± 0.024 kcal/mol and the “-ΔH” value is 7.41 ± 1.77 kcal/mol. For the same molecule, in assay [2] (setting [6]), the Kd turned out to be 3770 ± 200 µM. This molecule also displayed a Kd in assay [2] (Kd) of 3000 to 4000 µM.
For the molecule `CC(=O)N[C@H]1[C@H](OC[C@H]2OC(O)[C@H](NC(C)=O)[C@@H](O)[C@H]2O)O[C@H](CO)[C@@H](O[C@@H]2O[C@H](CO)[C@H](O)[C@H](O)[C@H]2O)[C@@H]1O` (stereo partly drawn) [Galβ1-4GlcNAcβ1-6GalNAc (n° 149), Galβ1-4GlcNAcβ1-6GalNAc], at DiscII (Discoidin II) [4], the “binding on glycan array” value is “highest affinity”.
In the case of `CC(=O)NC1C(OC2C(O)C(CO)OC(O)C2NC(C)=O)OC(CO)C(O)C1O` (stereo not drawn) [GlcNAcβ1-3GalNAc (n° 159), GlcNAcβ1-3GalNAc], on DiscI (Discoidin I), the “binding on glycan array” value is given as “binds”.
For the molecule `CO[C@H]1O[C@H](CO)[C@H](O)[C@H](O)[C@H]1O` [αMeGalactoside], the Kd in assay [2] (setting [5]) was determined as 8390 ± 700 µM. Besides, in assay [2] (25 °C), the “-TΔS” value was determined as 7.29 ± 1.46 kcal/mol, the “-ΔG” value stood at 2.82 ± 0.048 kcal/mol and the “-ΔH” value amounted to 10.1 ± 1.41 kcal/mol.
Regarding `COC1OC(CO)C(O)C(O)C1O` (stereo not drawn) [βMeGalactoside, β–Methyl-galactoside], at DiscII (Discoidin II) [1], the “-TΔS” value was 1.6 kcal/mol, the “-ΔG” value is 4.16 kcal/mol, the “-ΔH” value is 5.81 kcal/mol and the Kd is 952 µM. The same molecule yielded a Kd in assay [2] (setting [5]) of 2960 ± 270 µM. For the same molecule, in assay [2] (25 °C), the “-TΔS” value came out at 6.19 ± 0.526 kcal/mol, the “-ΔG” value was found to be 3.44 ± 0.048 kcal/mol and the “-ΔH” value stood at 9.63 ± 0.574 kcal/mol.
